The target of data set [1] is T1, eEF-2K (Homo sapiens, UniProt O00418). The class given is biochemical.
Data set [2] has as its target T1, eEF-2K. In words: Dose-response inhibition of Pep-S phosphorylation by NH125. The class given is biochemical. The conditions noted are these: in the presence of 0.1% triton X-100.
A further data set concerns the target T2, TRPM7 (Homo sapiens, UniProt Q96QT4).
T2 sequence (Q96QT4 1551-1830): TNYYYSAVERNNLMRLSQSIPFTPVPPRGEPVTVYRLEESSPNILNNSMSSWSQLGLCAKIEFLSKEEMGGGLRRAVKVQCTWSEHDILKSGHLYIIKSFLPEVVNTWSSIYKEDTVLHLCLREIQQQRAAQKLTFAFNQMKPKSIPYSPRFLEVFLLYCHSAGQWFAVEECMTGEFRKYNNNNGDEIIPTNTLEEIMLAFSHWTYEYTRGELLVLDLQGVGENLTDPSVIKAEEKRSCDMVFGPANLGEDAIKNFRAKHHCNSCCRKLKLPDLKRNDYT
Put plainly: Dose-response inhibition assay against TRPM7. The class given is biochemical. The conditions noted are these: 25 nM TRPM7, 500 µM ATP (data not shown).

In the next data set the target is ERK2 (Homo sapiens, UniProt P28482). In words: Dose-response inhibition assay against ERK2. Type of data set: biochemical. Summed up: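 Radiometric kinase assay: 2 nM ERK2, 500 µM [γ-32P]-ATP, 20 µM Ets1 substrate, test compound 0–500 µM. IC50 and Hill coefficient came from a dose-response equation fit.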
ERK2, sequence (P28482 whole entry, species assumed): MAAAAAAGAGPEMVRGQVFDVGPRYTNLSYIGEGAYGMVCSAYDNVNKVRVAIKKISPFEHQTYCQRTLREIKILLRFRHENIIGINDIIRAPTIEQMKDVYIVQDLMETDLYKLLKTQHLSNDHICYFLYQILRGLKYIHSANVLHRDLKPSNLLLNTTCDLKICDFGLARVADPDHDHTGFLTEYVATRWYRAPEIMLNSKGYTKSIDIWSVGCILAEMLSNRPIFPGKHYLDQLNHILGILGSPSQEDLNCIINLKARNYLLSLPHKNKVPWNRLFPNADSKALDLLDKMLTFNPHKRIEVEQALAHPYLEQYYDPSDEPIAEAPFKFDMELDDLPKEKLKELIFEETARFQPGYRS
The target of data set [3] is T1, eEF-2K. In words: Phosphorylation of wheat germ EF2 by eEF-2K in vitro. Type of data set: biochemical.
The subject of data set [4] is MDA-MB-231 breast cancer cells. In words: Western blot of phospho-eEF2. The class given is cell-based. The conditions noted are these: 4 µM NH125, 0–12 h. (In general: A western blot detects proteins with antibodies after separation by electrophoresis.)
The subject of a further data set is A549 lung cancer cells. In words: Western blot of phospho-eEF2. The conditions noted are these: 4 µM NH125, 0–12 h. The class given is cell-based.
Another data set relates to HEK-293T cells. Put plainly: Western blot of phospho-eEF2. The class given is cell-based. As to conditions: 4 µM NH125, 0–12 h.
The subject of the next data set is GST-eEF-2K. As to conditions: in vitro kinase assay; cited from earlier work.
For a further data set, the system named is cancer cell lines. As to conditions: read-out: EC50, decrease of viability; a number of cancer cell lines; cited from earlier work.
The subject of another data set is C6 glioma cells. The conditions noted are these: 1 µM NH125, 12 hours; cited from earlier work.
Data set [5] deals with human microvascular endothelial cells (HMVECs). The conditions noted are these: 200 nM NH125, 2 hour pre-incubation; cited from earlier work.
For data set [6], the system named is eEF2 phosphorylation in the hippocampus. As to conditions: 5 mg/kg, 30 minutes, mice; cited from earlier work.
Data set [7] has as its system H1299, PC3, HeLa, H460 and C6 cell lines. As to conditions: NH125 for 6 hours; cited from earlier work.
Data set [8] concerns eEF-2K. The conditions noted are these: cited from earlier work.
The conditions of data set [9]: cited from earlier work.
Where [10] appears, read: varied ATP 12.5–125 µM, fixed Pep-S 50 µM.

Results on six molecules are retold here after paper PMC3673019 (Biochemistry, 2012).

Entries after “also recorded” stand apart in the source; their conditions may differ. Where two headings read alike, the source gives them in different places.

T1 sequence (O00418 whole entry): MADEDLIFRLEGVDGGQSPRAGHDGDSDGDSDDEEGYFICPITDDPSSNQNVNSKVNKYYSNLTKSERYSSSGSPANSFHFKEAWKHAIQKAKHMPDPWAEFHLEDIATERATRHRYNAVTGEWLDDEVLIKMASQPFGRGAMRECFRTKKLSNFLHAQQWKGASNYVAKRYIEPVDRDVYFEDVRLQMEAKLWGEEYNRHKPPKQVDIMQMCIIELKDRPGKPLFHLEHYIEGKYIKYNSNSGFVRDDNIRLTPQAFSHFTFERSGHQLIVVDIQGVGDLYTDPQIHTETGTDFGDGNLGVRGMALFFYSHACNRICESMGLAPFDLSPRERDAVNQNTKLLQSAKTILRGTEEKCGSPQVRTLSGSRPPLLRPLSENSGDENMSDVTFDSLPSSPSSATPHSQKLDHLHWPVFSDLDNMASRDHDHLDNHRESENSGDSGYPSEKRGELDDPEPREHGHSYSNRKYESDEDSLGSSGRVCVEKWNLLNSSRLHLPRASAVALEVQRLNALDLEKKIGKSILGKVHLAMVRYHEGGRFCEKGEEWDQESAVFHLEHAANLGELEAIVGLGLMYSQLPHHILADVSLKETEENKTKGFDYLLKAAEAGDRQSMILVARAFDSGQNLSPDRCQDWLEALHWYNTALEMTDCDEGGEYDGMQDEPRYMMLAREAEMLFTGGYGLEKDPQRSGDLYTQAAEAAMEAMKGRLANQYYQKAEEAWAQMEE

`Nc1ncnc2c1ncn2[C@@H]1O[C@H](COP(=O)(O)OP(=O)(O)O)[C@@H](O)[C@H]1O` [ADP, adenosine diphosphate]: the Mechanism of inhibition entry on eEF-2K [1] (setting [10]) is “Competitive ^d”; at eEF-2K [1] (varied Pep-S, fixed ATP 50 µM), “Mixed ^g”.

On to `Nc1ncnc2c1ncn2[C@@H]1O[C@H](COP(=O)(O)OP(=O)(O)OP(=O)(O)O)[C@@H](O)[C@H]1O` [ATP, adenosine triphosphate], for which the Kd (usually the concentration at which binding is half-saturated) on eEF-2K [1] turned out to be 16.2 ± 6.9 µM.

As to `CCCCCCCCCCCCCCCC[n+]1ccn(Cc2ccccc2)c1C.[I-]` [NH125, 1-benzyl-3-cetyl-2-methylimidazolium iodide], the Hill coefficient (as a rule, the slope factor of the fitted curve) at eEF-2K [2] amounted to 1.0 ± 0.28; on TRPM7, 1.6; on ERK2 (2 nM ERK2, 500 µM ATP (data not shown)) it was 3.6. The IC50 (commonly the concentration at which inhibition is half-maximal) on ERK2 is 70 µM; with GST-eEF-2K, 60 nM. On eEF-2K [3] (NH125 0–5 µM, 1 µM eEF2, 7.5 µM ATP, 10 nM eEF-2K), the “effect on the rate of phosphorylation of wheat germ eEF2” value is recorded as “no detectable effect; also recorded: failed to inhibit”. The “effect on phosphorylation of wheat germ eEF2” value on eEF-2K [3] (NH125 12.5 – 50 µM (Figure S3)) was “inhibition is observed”. Moreover, the “levels of eEF-2K and eEF-2” value (in data set [4]; with A549 lung cancer cells; in the data set on HEK-293T cells) was “increase” in each case. The “phospho-eEF2 (Thr-56) level” value (in [4] (versus DMSO); in the data set on A549 lung cancer cells (versus DMSO); with HEK-293T cells (versus DMSO)) was “No sign of decrease; also recorded: increased; also recorded: no inhibition was observed; also recorded: did not inhibit” each time. In addition, in the data set with cancer cell lines, the EC50 (in general, the concentration at which the effect is half-maximal) is 1000 to 5000 nM. In the data set on C6 glioma cells, the “phosphorylation of eEF2” value is given as “strongly inhibits”. Besides, the “resveratrol-induced eEF2 phosphorylation” value in data set [5] is on record as “inhibition”. The “eEF2 phosphorylation in the hippocampus” value in data set [6] was “observable decrease”. The “phosphorylation of eEF-2” value in data set [7] was “induction; also recorded: induce phosphorylation”.

Take `CC(=O)c1c(O)c(C)c(O)c(Cc2c(O)c3c(c(C(=O)/C=C/c4ccccc4)c2O)OC(C)(C)C=C3)c1O` [Rottlerin, rottlerin]: the kinase selectivity entry with eEF-2K [8] was “nonspecific inhibitor of multiple protein kinases”.

For `O=C1OC(c2cc(I)c(O)c(I)c2)(c2c(I)cc(O)cc2I)c2ccccc21` (stereo not shown) [tetraiodophenolphthalein], the diameter of aggregates entry in [9] is “approximately 150 nm”.

With Ac-RKKYKFNEDAERRRFL-NH2 [Pep-I], the Mechanism of inhibition entry on eEF-2K [1] (setting [10]) is “Mixed ^g”; on eEF-2K [1] (varied Pep-S, fixed ATP 50 µM), “Competitive ^d”.
